# mABHD4 FP – inhibitors of mouse ABHD4 | Q8VD66 | purified mABHD4, FP-Rh probe fluorescence polarization | inhibition, % at 8.92 µM | hit rate 0.54% among 370,000;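 active = inhibition exceeding the mean over every tested compound plus 3 SD, cut at about 30% in these data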;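 also: 0% = plate median of compound wells and 100% = S159A mutant with DMSO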
#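 System: mouse ABHD4 enzyme, wild type / Medium: HEPES pH 7.0, NaCl, Pluronic buffer / Reagent: FP-Rh activity-based fluorescent probe / Control set: S159A mutant high control, sample median low control / Detection: fluorescence polarization with parallel and perpendicular emission, 525/598 nm / Schedule: 45 min + 60 min at 25 °C / Compound dosing: 8.92 µM, single dose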
# SIAE primary – human SIAE inhibition, primary screen. inhibition, % at 9.66 µM. Q9HAT2. SIAE FP-Rh probe binding, fluorescence polarization. hit rate 0.69% among 370,000;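 active = inhibition above a cutoff: mean of compounds within the control limits plus 3 SD of those, cut at about 17% in these data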;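 also: 0% = plate median of compound wells and 100% = probe without SIAE protein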
# HTRA1 inhibitor – blocks human HTRA1 serine peptidase | Q92743 | recombinant HTRA1, FP-rhodamine activity-based probe, fluorescence polarization | inhibition, % at 5.96 µM | hit rate 0.5% among 340,000 | AID 504803; in the data active = inhibition above about 36%;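 also: 0% = enzyme with DMSO and 100% = wells lacking enzyme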
# PRMT1 inh – PRMT1 (human) inhibition, primary screen. Q99873. recombinant PRMT1, activity-based probe fluorescence polarization. hit rate 1.3% among 370,000. AID 652257. inhibition, % at 2.79 µM;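 active = inhibition above about 21% made by adding two undisclosed values, limit read from the data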
# Target sequence (Q99873 whole entry, looked up): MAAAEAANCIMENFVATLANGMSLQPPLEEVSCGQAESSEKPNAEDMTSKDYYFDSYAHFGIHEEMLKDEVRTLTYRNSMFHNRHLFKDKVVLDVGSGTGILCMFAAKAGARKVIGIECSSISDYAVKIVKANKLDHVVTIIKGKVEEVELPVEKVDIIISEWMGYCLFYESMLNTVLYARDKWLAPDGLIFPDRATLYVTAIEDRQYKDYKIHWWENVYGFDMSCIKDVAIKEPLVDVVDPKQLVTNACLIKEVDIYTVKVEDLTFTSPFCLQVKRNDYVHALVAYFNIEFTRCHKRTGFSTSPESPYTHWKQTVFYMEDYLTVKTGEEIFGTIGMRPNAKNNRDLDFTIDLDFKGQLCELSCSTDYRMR
# TCR CD3 inh – blocks the human TCR-CD3 interaction; TAMRA-labeled TCR probe fluorescence, biochemical; hit rate 0.37% among 360,000; inhibition, % at 9.4 µM; in the data active = inhibition above about 19%;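 also: recombinant mutant TCR 2C K166C tagged with TAMRA read by polarization; 0% = receptor in buffer alone and 100% = receptor with positive control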
# SIAE confirm – confirmation of human SIAE inhibitors. shares compounds with SIAE primary. SIAE FP-Rh activity-based probe, fluorescence polarization. inhibition, % at 9.66 µM. hit rate 13% among 2,300. AID 1117263;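 active = mean inhibition of the replicates above the hit cutoff set in the primary screen, cut at about 17% in these data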;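 also: 0% = SIAE with DMSO and probe and 100% = probe without SIAE; inhibitors lower polarization as more probe stays unbound to SIAE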
# * = called active by the depositor; . = no result shown. A selection: hits, their analogues and other compounds. The true share with any hit is near 2.6%.
SMILES,mABHD4 FP,SIAE primary,HTRA1 inhibitor,PRMT1 inh,TCR CD3 inh,SIAE confirm
NC1=NC(=O)CC(C(=O)Nc2cccc3ccccc23)S1 (stereo not given),.,.,-2,.,.,.
CCOc1ccc(NC(=O)C/C(C)=N/NC(=O)c2cnccn2)cc1,-5,20*,4,0,7,0
COc1ccc(-c2cc(-c3nnc(SCC(=O)Nc4ccc(-c5nc6ccc(C)cc6s5)cc4)n3N)[nH]n2)cc1,-8,-2,.,-4,.,.
CC(C)C(=O)Oc1ccc(CO)cc1[C@H](CCN(C(C)C)C(C)C)c1ccccc1,1,6,.,-2,.,.
CC(=O)Nc1ccc(N/C=C/C(=O)c2ccc(Cl)cc2)cc1,3,19*,11,-5,6,3
COc1ccccc1CCC(=O)OCC(=O)N1c2ccccc2NC(=O)C1(C)C,0,21*,-4,1,-4,0
Cc1ccc(C(=O)N2CCN(c3ccc(NC(=O)c4cccnc4)cc3)CC2)cc1,-11,9,-1,0,6,.
C=CCN(CC#Cc1ccc(OC)cc1)CC=C,0,4,.,-2,.,.
CC1Cc2nc(SCC(=O)NCC3CCCO3)n(C)c(=O)c2S1 (stereo not given),9,20*,4,6,-2,-1
CCOC(=O)c1c(OCC)[nH]c2c1cc(O)c1ccccc12,28,28*,6,13,12,16
CC(C)NC(=O)NC1CCN(CC(=O)Nc2ccc3c(c2)OCCO3)CC1,5,-5,.,4,.,.
Cc1cc(N/N=C/c2ccc(O)c(C)c2O)nc(-c2ccccc2O)n1,-22,36*,19,1,3,2
Oc1ccccc1C=NNC(=S)NN=Cc1ccccc1O,28,42*,32,3,18,52*
COc1ccc(-c2cc(C(F)(F)F)nc(N3CCCCC3)n2)cc1OC,2,19*,2,1,5,-4
C(=Cc1c[nH]c2ccccc12)c1ccc2ccccc2n1,-7,14,17,5,-6,.
CS(=O)(=O)N(CC(=O)NCCSC1CCCCC1)c1cccc(F)c1,8,18*,0,-1,-2,1
C[C@@H]1CN([C@@H](C)COC(=O)C(C)(C)C)C(=O)c2cc(NC(=O)Nc3ccccc3)ccc2O[C@@H](C)CCCCO[C@H]1CN(C)S(=O)(=O)c1ccc(F)cc1,-31,-11,.,-2,.,.
C=CCOc1ccc(C2NC(=S)NC3=C2CCc2ccccc23)cc1 (stereo not given),2,-1,-23,5,2,.
CCN(CC(=O)Nc1ccc(NC(C)=O)cc1)C(=O)c1cccc2ccccc12,2,18*,-2,-2,0,5
CCOC(=O)c1ccc2c(c1)n(CC)c(/C=C/Nc1ccccc1)[n+]2CC,2,18*,-1,-6,-6,5
CCn1cnc2cc(NCc3cccs3)ccc21,3,21*,3,5,3,2
COc1cccc(C(=O)NNC(=O)c2ccccc2)c1,-6,6,-8,-2,0,.
COc1cc(NC(=O)[C@H]2O[C@@H](n3cnc4c(N)ncnc43)[C@H](O)[C@@H]2O)cc(OC)c1OC,4,61*,.,-3,4,69*
COc1cccc(C(=O)C2CCCN(Cc3cn(CC(N)=O)c4ccccc34)C2)c1 (stereo not given),-5,19*,3,-5,-3,0
Cc1ccc2c(c1)C1CS(=O)(=O)N(Cc3ccccc3)CN1C2 (stereo not given),-2,-5,.,3,.,.
SMILES,mABHD4 FP,SIAE primary,HTRA1 inhibitor,PRMT1 inh,TCR CD3 inh,SIAE confirm
Cc1ccc(S(=O)(=O)NNC(=S)NC(=O)c2ccc([N+](=O)[O-])cc2)cc1,4,-2,-1,8,-1,.
C/C(=N\Nc1nc(-c2ccccc2)cs1)c1cccs1,3,13,19,11,-1,.
COc1cccc(C(=O)OC(C)C(=O)Nc2ccc3c(c2)OCO3)c1 (stereo not given),6,19*,-1,3,4,1
COc1cc(NC(=O)[C@@H](Cc2ccccc2)NC(=O)[C@H]2O[C@@H](n3ccc(N)nc3=O)[C@H](O)[C@@H]2O)cc(OC)c1OC,-1,45*,.,4,3,46*
Nc1c(C(=O)NCc2ccccc2)sc2nc(N3CCOCC3)c3c(c12)CCCC3,7,19*,-48,6,-3,5
CCOc1ccc(OCC(=O)OCc2csc(CC(=O)Nc3ccccc3C)n2)cc1,10,-6,-5,2,5,.
Cc1cc(C)c(OCC(=O)OCC(=O)N2CCN(C(=O)c3ccco3)CC2)c(C)c1,6,18*,-3,6,-2,-4
COc1ccc(-c2nc3cccc(C)n3c2NCc2ccco2)cc1OC,2,25*,10,6,1,4
O=C1CC(Nc2ccccc2)C(=O)N1c1ccc(N2CCOCC2)cc1 (stereo not given),0,4,4,2,-2,.
O=S(=O)(c1cccc(-c2n[nH]c(=S)n2-c2cccc(C(F)(F)F)c2)c1)N1CCOCC1,-2,7,1,6,2,.
O=C(NNC(=O)c1ccc2c(=O)n3c(nc2c1)CCC3)c1ccc(F)cc1,2,23*,2,-3,-1,3
CCCCCC(=O)Nc1ccc2oc(-c3cncc(Br)c3)nc2c1,-2,36*,-5,1,4,-5
CCOC(=O)CC[C@@]1(C(=O)OCC)C[C@@H](CC(=O)N2CCOCC2)C(=O)N2CCCC=C21,6,4,.,-2,.,.
CC(C)CN(C(=O)C1CCCCC1)C1CCS(=O)(=O)C1 (stereo not given),11,18*,4,1,-3,3
Cc1cccc(C)c1NC(=O)c1cc(S(=O)(=O)N2CCOCC2)cn1C,-5,19*,0,-1,1,-1
COc1ccc2c(c1)CN1CN(Cc3ccc(F)cc3)S(=O)(=O)CC21 (stereo not given),-12,-2,.,-1,.,.
O=C1c2ccccc2C(=O)C1c1ccnc2ccccc12,1,-6,6,1,0,.
Cn1c2ccccc2c2cc(/C=N/NC(=O)c3ccc(N)cc3)ccc21,18,24*,0,-3,7,-3
COC(=O)C1=C(C(=O)OC)C2(OC1c1ccccc1C)C(=O)c1ccccc1C2=O (stereo not given),-3,19*,-5,-1,2,-7
CCCCOCCCNC(=O)C[C@H]1C(=O)N(Cc2ccc(OC)cc2)C2=CCCCC[C@@]21C(=O)OC,-1,-3,.,2,.,.
CN(C)C(=O)c1cnc(Cc2c[nH]c3ccccc23)c(I)c1,6,18*,.,2,-4,-5
O=C(O)CCc1n[nH]c(=S)[nH]c1=O,1,17*,7,8,-3,2
COC(=O)[C@]12C[C@H](CC(=O)NCc3ccc(OC)c(OC)c3)C(=O)N(Cc3ccco3)C1=C[C@H](C(C)C)O[C@@H]2C1CC1,3,2,.,1,.,.

# Screening data as filed in PubChem BioAssay.
